Calls of active or inactive are those of the source. The calls are words filed in the database; no cut-off is given here.
Tests used:
Vasopressin V2 receptor [1] = molecular target: Vasopressin V2 receptor (Rattus norvegicus, UniProt Q00788); assay: Displacement of [3H]vasopressin from rat vasopressin V2 receptor expressed in CHO cells by microplate scintillation counting; assay type: cell-based
Vasopressin V2 receptor [2] = molecular target: T1, Vasopressin V2 receptor (Homo sapiens, UniProt P30518); assay: Agonist activity at human vasopressin V2 receptor expressed in CHO cells assessed as cAMP accumulation by HTRF assay; assay type: functional, cell-based
T1 sequence (P30518 whole entry): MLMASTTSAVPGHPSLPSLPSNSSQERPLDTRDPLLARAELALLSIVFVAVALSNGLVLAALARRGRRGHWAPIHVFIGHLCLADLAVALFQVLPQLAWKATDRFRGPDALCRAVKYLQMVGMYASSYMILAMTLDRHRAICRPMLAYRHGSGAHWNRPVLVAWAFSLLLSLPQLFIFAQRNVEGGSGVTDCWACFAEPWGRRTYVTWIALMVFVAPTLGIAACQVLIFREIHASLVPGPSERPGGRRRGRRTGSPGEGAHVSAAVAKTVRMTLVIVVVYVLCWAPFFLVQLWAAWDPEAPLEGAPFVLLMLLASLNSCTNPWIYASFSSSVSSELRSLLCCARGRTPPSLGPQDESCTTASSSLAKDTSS
In short: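 Cells kept in α-MEM with 10% FBS, penicillin/streptomycin and 0.1% amethopterin at 37 °C, 5% CO₂, grown to subconfluence, then serum-starved 24 h. Medium changed to α-MEM with 1 mmol/L IBMX and 0.1% BSA, compound added for 10 min at 37 °C. Lysis in PBS/0.2% Triton X-100, cAMP read by HTRF. Triplicate.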

Vasopressin V2 receptor [3] = molecular target: T1, Vasopressin V2 receptor; assay: Displacement of [3H]vasopressin from human vasopressin V2 receptor expressed in CHO cells by microplate scintillation counting; assay type: cell-based
Vasopressin V2 receptor [4] = molecular target: T1, Vasopressin V2 receptor; assay: Intrinsic activity at human vasopressin V2 receptor expressed in CHO cells assessed as cAMP accumulation by HTRF assay relative to arginine vasopressin; assay type: functional, cell-based

Chain of Vasopressin V2 receptor (Rattus norvegicus, UniProt Q00788) (Q00788 whole entry): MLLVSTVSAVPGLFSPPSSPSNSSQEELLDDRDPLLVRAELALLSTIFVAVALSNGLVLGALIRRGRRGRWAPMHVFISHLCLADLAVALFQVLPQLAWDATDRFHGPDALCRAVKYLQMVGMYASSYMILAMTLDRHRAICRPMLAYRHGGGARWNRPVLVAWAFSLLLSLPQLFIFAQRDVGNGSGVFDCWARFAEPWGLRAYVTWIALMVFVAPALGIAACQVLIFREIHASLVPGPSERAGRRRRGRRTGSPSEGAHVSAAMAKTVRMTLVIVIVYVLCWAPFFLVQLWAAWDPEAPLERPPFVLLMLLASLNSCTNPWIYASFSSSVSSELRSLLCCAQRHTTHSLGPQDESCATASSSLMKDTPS

Compound	Ki (Vasopressin V2 receptor [1])	Activity (Vasopressin V2 receptor [2])	Ki (Vasopressin V2 receptor [3])	Activity (Vasopressin V2 receptor [4])	EC50 (Vasopressin V2 receptor [2])
CN1CCN(c2ccc(C(=O)N3CCC(F)(F)/C(=C\C(=O)NCc4ccccn4)c4ccccc43)c(Cl)c2)CC1	–	–	170 nM	35.5%	> 10000 nM
CC(C)c1ccn(-c2ccc(C(=O)N3CCC(F)(F)/C(=C\C(=O)NCc4ccccn4)c4ccccc43)c(Cl)c2)n1	–	–	18 nM	4.9%	> 10000 nM
CCc1ccn(-c2ccc(C(=O)N3CCC(F)(F)/C(=C\C(=O)NCc4ccccn4)c4ccccc43)c(Cl)c2)n1	–	–	21 nM	86.8%	> 10000 nM

Results, then the molecule that gave them:

Ki (Vasopressin V2 receptor [1])	Activity (Vasopressin V2 receptor [2])	Ki (Vasopressin V2 receptor [3])	Activity (Vasopressin V2 receptor [4])	EC50 (Vasopressin V2 receptor [2])	Compound
0.4 nM	inactive	–	–	–	O=C(/C=C1/c2ccccc2N(C(=O)c2ccc(NC(=O)c3ccccc3-c3ccccc3)cc2)CCC1(F)F)NCc1ccccn1
19 nM	–	–	–	–	Cc1ccn(-c2ccc(C(=O)N3CCC(F)(F)/C(=C\C(=O)NCc4ccccn4)c4ccccc43)c(Cl)c2)n1
